High-throughput results (PubChem)
Sampled rows, rich in hits. Any-hit rate of the full collection: about 1.7%.
Vif imaging: inhibitors of HIV Vif. HEK293T cells, Vif self-association by quenched fluorescence, imaging, 24 h. inhibition, % at 7.49 µM. hit rate 0.35% among 340,000; in the data active means inhibition above about 50%, passing the limit was not always enough; inconclusive means no clear call, values can overlap the other calls; inactive means below about 31%
DSG3 Ab inh: inhibitors of pemphigus antibody binding to human desmoglein-3 | P32926 | DSG3-coupled beads, scFv-anti-DSG3-GFP binding, flow cytometry; active compounds read low | binding (percent of control), % at 10 µM | hit rate 0.48% among 310,000;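 active means binding more than 3 SD below its plate's average and above zero; inconclusive means below that plate limit but binding exactly zero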;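 further: hits lower antibody fragment binding to DSG3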
Target sequence (P32926 whole entry, looked up, the tested form may be a part): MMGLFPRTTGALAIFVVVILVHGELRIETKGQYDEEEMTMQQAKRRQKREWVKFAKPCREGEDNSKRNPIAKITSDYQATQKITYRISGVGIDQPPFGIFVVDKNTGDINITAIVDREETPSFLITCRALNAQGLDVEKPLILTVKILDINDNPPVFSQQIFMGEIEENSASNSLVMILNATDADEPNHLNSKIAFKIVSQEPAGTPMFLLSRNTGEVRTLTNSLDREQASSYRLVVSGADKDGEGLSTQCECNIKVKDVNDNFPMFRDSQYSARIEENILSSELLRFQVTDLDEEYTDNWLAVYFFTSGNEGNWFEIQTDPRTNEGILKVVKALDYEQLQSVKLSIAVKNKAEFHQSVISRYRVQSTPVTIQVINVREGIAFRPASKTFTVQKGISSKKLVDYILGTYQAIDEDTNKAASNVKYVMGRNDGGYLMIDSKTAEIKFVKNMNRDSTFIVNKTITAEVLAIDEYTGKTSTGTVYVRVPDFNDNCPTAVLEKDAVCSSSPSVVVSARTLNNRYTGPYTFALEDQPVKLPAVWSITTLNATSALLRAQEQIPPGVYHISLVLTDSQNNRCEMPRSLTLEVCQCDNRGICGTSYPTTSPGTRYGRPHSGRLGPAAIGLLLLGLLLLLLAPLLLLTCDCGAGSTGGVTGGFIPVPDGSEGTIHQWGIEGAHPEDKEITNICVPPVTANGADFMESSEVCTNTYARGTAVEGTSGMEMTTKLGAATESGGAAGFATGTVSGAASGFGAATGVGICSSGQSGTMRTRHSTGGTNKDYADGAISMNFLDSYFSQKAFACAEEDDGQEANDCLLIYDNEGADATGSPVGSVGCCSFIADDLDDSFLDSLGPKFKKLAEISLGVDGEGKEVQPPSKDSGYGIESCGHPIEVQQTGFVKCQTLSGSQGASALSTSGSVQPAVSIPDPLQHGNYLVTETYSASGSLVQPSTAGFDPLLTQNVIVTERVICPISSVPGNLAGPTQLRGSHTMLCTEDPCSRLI
T cell modulator: T cell immune modulation candidate; 2C CD8+ T cell-vesicle binding, flow cytometry; active compounds read low; response (vesicle binding), % at 7 µM; hit rate 0.068% among 330,000; AID 2052;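 active means response, share of CD8 T cells binding vesicles, and their 90th percentile fluorescence all below set limits, cut at about 80% in these data, passing the limit was not always enough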;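 further: values below 100% mean blocked vesicle binding to the CD8+ T cells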
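Read-out – percent CD8+ FL2 mean versus row control · System – murine 2C transgenic CD8+ T lymphocytes · Times – 1.5 h cell–vesicle binding at 37 °C, then 20 min icy labelling · Control set – naked vesicles low, QL9 vesicles with vehicle high · Detection – cytometric PE anti-B7-1 and Alexa647 anti-CD8 signals after 1% paraformaldehyde fixation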
Myeloid diff 2: promotes myeloid progenitor differentiation. ER-HoxA9 myeloid progenitors, lysozyme-GFP differentiation, flow cytometry. calls only at 10 µM. hit rate 1% among 360,000;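 active means normalized GFP-positive differentiation at or above the plate's own cutoff, the solvent-only control mean plus 3 SD; inconclusive means no clear call, values can overlap the other calls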;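 further: cells exposed to compound for four days before flow analysis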
* = called active by the depositor; i = inactive; ? = inconclusive; . = no result given; + = active, no number; ! = a repeat was not active.

SMILES	Vif imaging	DSG3 Ab inh	T cell modulator	Myeloid diff 2
Cc1cc(C(=O)N=Nc2c(O)n(C)c3ccccc23)c(C)o1	21	97	245	i
C=C1C(=O)OC2CC3(C)OC3C3OC3C3=CC(OC3=O)C12 (stereo not given)	86*	.	.	i
COc1ccc(-n2nc(C(=O)NCC(=O)N3CCC4(CC3)OCCO4)c3ccccc3c2=O)c(OC)c1	-5	98	736	i
O=[N+]([O-])c1ccc(N2CCOCC2)c2cccnc12	5	108	458	i
COc1ccc(O)c2c(=O)c3c(OC)cc4c(c3oc12)C1C=COC1O4 (stereo not given)	73*	101	427	i
CC1(C)OC(c2ccccc2)=C/C(=C/C=C2C(=O)NC(=S)NC2=O)O1	.	.	175	.
COc1ccc(C(c2nnnn2-c2c(C)cccc2C)N2CCC(n3c(=O)[nH]c4ccccc43)CC2)cc1 (stereo not given)	-6	.	.	i
O=C(c1cc(Cl)cc(Cl)c1)N1Cc2ccccc2-n2nncc2C1	3	.	.	i
CCOC(=O)CNC(=O)N1Cc2ccccc2-n2nncc2C1	.	104	.	+
Nc1ncc([N+](=O)[O-])s1	-12	101	616	i
O=C(O)c1nn(Cc2ccc(Cl)cc2)c2ccccc12	-1	103	.	+
Cc1cc(N(CCCl)CCCl)ccc1/C=N/N=C(\N)c1cnccn1	-2	102	160	i
COC(=O)C1=C(c2ccc(S(C)(=O)=O)cc2)C[C@@H]2CC[C@H]1N2C(=O)NCCCOC(C)C	2	101	349	i
O/N=C1\CCC2CN(C3CCCCC3)CC2C1 (stereo not given)	1	12*	174	i
CCCCn1c(O)c(C(=O)/C=C/c2c[nH]c3ccccc23)c(=O)[nH]c1=O	-2	.	i	+
COC(=O)[C@@H]1[C@@H](C(=O)OC)C2(c3ccccc3-c3ccccc32)N(c2ccc(Cl)cc2)N1C#N	-4	59	207	.
CC1(C(=O)O)CCCC2(C)c3cc(O)ccc3CCC12 (stereo not given)	9	97	115	i
Nc1ccc2ccc3cccc[n+]3c2c1	.	90	452	+
COc1ccc(CN2Cc3cnnn3-c3ccccc3C2c2ccccc2)cc1 (stereo not given)	.	110	.	+
OC(c1ccc(F)cc1)C(c1ccccc1)N1CCOCC1 (stereo not given)	.	23*	390	i
COc1cc(C2c3cc4c(cc3CC3COC(=O)C32)OCO4)cc(OC)c1O (stereo not given)	60*	.	.	?
COC1CCC(OC2CC(C3(C)CCC4(CC(O)C(C)C(C(C)/C=C(\C)C(=O)C(C)CC(C)C(=O)O)O4)O3)OC3(OC(C4OC(O)(CO)C(C)CC4C)CC3C)C2C)OC1C (stereo not given)	-14	90	.	.
CCN1CCC(N(C)C2CCCCC2)CC1	-3	116	147	.
COc1ccc2c(c1)[C@@]13CCC=C[C@H]1[C@@H](C2)NCC3	61*	110	430	i
O=[N+]([O-])c1ccc(N2CCOCC2)c2c1no[n+]2[O-]	106*	103	.	.
SMILES	Vif imaging	DSG3 Ab inh	T cell modulator	Myeloid diff 2
COc1ccc(OC)c(CNCCc2ccc(OC)c(OC)c2)c1	0	109	186	i
CC(=O)c1cc(C(C)=O)c(C)[n+](C)c1C	91*	.	229	i
Cc1cc(N(CCCl)CCCl)ccc1C=Cc1ccncn1	77*	96	.	?
COC(=O)C1=C(c2ccc(F)cc2OCc2ccccc2)C[C@@H]2CC[C@H]1N2C(=O)NCCCOC(C)C	-8	103	i	i
CN1CCC(c2c[nH]c3ccc(O)cc23)CC1	5	98	.	i
O=c1[nH]sc2cc(F)ccc12	-3	4.9*	.	?
CCOC(=O)CNC(=O)N1Cc2cc(N3CCOCC3)ccc2-n2nncc2C1	-2	.	.	i
O=C(c1ccccc1)C(Cc1ccccc1)N1CCOCC1 (stereo not given)	14	.	.	i
Cn1cccc1/C=C1/C(=O)NC(=S)N(Cc2ccc(F)cc2)C1=O	-6	70*	291	i
O=C1NC(=O)C(CCc2ccncc2)(Cc2ccc3c(c2)OCO3)C(=O)N1CCc1ccccc1 (stereo not given)	-14	105	240	+
Cc1[nH]c2ccccc2c1CCCNC1CCCCC1	-1	106	276	+
COC(=O)C1=C(c2ccc(F)cc2OCc2ccccc2)C[C@@H]2CC[C@H]1N2C(=O)NC1CCN(Cc2ccccc2)CC1	-3	105	150	i
CNC(=O)Oc1ccc2c(c1)C(=O)c1ccccc1CO2	-8	123	316	+
C[N+]12CCC(CC1)C(C(O)(c1cccc(Cl)c1)c1cccc(Cl)c1)C2 (stereo not given)	-2	82*	571	i
Cc1cc(C)c(C)c(C(O)(C(=O)O)c2ccccc2)c1 (stereo not given)	-9	105	.	i
O=C(COc1ccccc1)c1cn(Cc2ccccc2)c2ccccc12	-13	.	481	+
COc1ccc2c3c([nH]c2c1)C(C)NCC3 (stereo not given)	8	.	368	+
CCCC(=O)c1cc(CP(=O)(OCC)OCC)oc1C	50*	90	440	i
CN1C(=O)C(=Cc2ccc(N3CCCCCC3)o2)C(=O)N(C)C1=S	28	.	160	+
Cc1ccc(NC(=O)CC[C@H]2O[C@@H](n3cnc4c(NC(=O)c5ccccc5)ncnc43)[C@H](O)[C@@H]2O)cc1C	.	.	.	i
COc1cc(OC)c(C=O)c(OC(=O)N(C)C)c1	4	102	503	i
CN(C)C(=S)SSC(=S)N(C)C	3	93	233	+
c1ccc2c3c([nH]c2c1)CNCC3	-1	i	115	+
O=[N+]([O-])c1cccc(CN2CCN(Cc3ccc(Br)cc3)CC2)c1	2	95	229	i
COC(=O)C1=C(c2c(C)noc2C)C[C@@H]2CC[C@H]1N2C(=O)NCCCOC(C)C	-4	103	386	i
SMILES	Vif imaging	DSG3 Ab inh	T cell modulator	Myeloid diff 2
Cc1ccccc1-n1c(/C=C/c2ccccn2)nc2ccccc2c1=O	-10	123	187	i
O=C(COc1ccc2ccc(=O)oc2c1)N1C[C@H]2C[C@@H](C1)c1cccc(=O)n1C2	-4	109	87	i
COC(=O)C1=C(c2cc3ccccc3s2)C[C@@H]2CC[C@H]1N2C(=O)NC1CC1	-8	99	509	i
COc1cc(/C=C/c2nc3ccccc3c(=O)n2-c2cccc(O)c2)ccc1O	-1	96	144	+
O=C(Cn1cc(C(=O)c2ccccc2F)c2ccccc21)NC1CC1	-1	114	333	i
CCCCCc1nc2c(c(=O)c3ccccc3n2C)c(=O)n1C1CCCCCC1	-2	114	215	+
Cn1c(O)c(/C=C/C=Nc2ccccc2)c(=O)n(C)c1=S	-8	.	385	+
